# CHRM4 agonist: CHRM4 agonism in calcium assay | P08173 | CHO-K1 hM4/Gqi5, Fluo-8 calcium fluorescence; vehicle 0%, full acetylcholine response 100% | activation, % at 3 µM | hit rate 0.14% among 360,000 | AID 624127;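 active = activation above the run mean over all test wells plus 3 SD, cut at about 32% in these data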;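 note: peak over basal fluorescence ratio per well then scaled between controls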
# Target sequence (P08173 whole entry, looked up): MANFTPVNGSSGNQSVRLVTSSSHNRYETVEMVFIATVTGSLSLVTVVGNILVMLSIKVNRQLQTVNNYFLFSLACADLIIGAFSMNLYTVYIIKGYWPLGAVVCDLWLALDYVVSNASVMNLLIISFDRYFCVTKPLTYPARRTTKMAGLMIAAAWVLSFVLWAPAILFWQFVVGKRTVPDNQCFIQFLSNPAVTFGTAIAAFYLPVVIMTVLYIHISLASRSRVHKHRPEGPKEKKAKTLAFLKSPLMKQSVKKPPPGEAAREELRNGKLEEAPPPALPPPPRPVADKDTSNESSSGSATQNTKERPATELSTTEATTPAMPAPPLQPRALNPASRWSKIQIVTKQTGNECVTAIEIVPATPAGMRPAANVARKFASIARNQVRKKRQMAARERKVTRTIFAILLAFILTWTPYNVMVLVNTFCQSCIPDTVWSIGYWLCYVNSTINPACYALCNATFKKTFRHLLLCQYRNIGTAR
# M4 antag: antagonists of human muscarinic M4 receptor (CHRM4); CHO-hM4 cells, ACh EC80, Fluo-8 calcium fluorescence; inhibition, % at 3 µM; hit rate 0.73% among 360,000; AID 624125;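 active = inhibition above its plate's cutoff, the mean inhibition of sample wells plus 3 SD, cut at about 27% in these data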
# CHRM5 agonist: agonists of human muscarinic M5 receptor (CHRM5); CHO-K1 hM5 cells, Fluo-8 calcium fluorescence; 0% DMSO wells, 100% maximal acetylcholine response; activation, % at 3 µM; hit rate 0.19% among 360,000; AID 624037;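 active = activation above the run's mean over test compounds plus 3 SD, cut at about 23% in these data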;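 note: signal is peak over basal fluorescence ratio across the kinetic read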
# M4 PAM: potentiates acetylcholine response at human M4 receptor. P08173. CHO-K1 hM4/Gqi5, Fluo-8 calcium fluorescence, ACh EC20; 0% = ACh EC20, 100% = maximal ACh. activation, % at 3 µM. hit rate 0.4% among 360,000. AID 624126;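 active = activation above its plate's cutoff, the mean activation of sample wells plus 3 SD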
# CHRM5 PAM: positive allosteric modulators of human muscarinic M5 receptor. P08912. hit rate 0.3% among 360,000. activation, % at 3 µM. CHO-K1 hM5, Fluo-8 calcium, ACh EC20 PAM; 0% = ACh EC20, 100% = ACh EC100;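 active = activation above the run cutoff, the mean activation of all test compounds plus 3 SD, cut at about 18% in these data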
#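 Assay system: CHO-K1 hM5 cells. Also added: acetylcholine at EC20 concentration, added after compound. Dosing: 3 µM, single dose. Times: compound preincubation 140 s before EC20 acetylcholine addition. Signal: Fluo-8 calcium fluorescence. Measure: % activation relative to EC20 and EC100 ACh responses. Repeats: singlicate, one well per test compound.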
# CHRM5 antagonist: antagonists of human muscarinic M5 receptor (CHRM5). CHO-hM5 cells, Fluo-8 calcium fluorescence, ACh EC80. inhibition, % at 3 µM. P08912. hit rate 0.59% among 360,000;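 active = inhibition above a per-plate cutoff, the mean of that plate's test compounds plus 3 SD, cut at about 27% in these data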
# Hits are given with their value; – = inactive; + = active, no number. The list is not random: actives were taken first. Their share in the collection is about 1.8%.
SMILES,CHRM4 agonist,M4 antag,CHRM5 agonist,M4 PAM,CHRM5 PAM,CHRM5 antagonist
O=c1c2ccccc2oc2cc(OCc3cccc(F)c3)cc(O)c12,–,–,–,–,–,–
CCCCc1c(-c2cccc(OC)c2)ncn1CCc1ccccc1OC,–,41,–,–,–,33
CC(C)(C)C(=O)CC1(O)C(=O)N(Cc2ccc(Cl)cc2)c2ccccc21 (stereo unspecified),–,–,–,38,–,–
CC(=O)OCC1OC(n2cc(F)c(=O)[nH]c2=O)C(OC(C)=O)C1OC(C)=O (stereo unspecified),–,–,–,–,–,–
CCOC(=O)c1c(C)[nH]c(C(=O)CN2C(=O)C(=O)N(CC(C)C)C2=O)c1C,–,–,–,–,–,–
N#CC(=C1C=CC(=NO)C(Cl)=C1)c1ccc(Cl)cc1,–,39,–,–,–,–
COCCCNC(=O)/C(C#N)=C/c1c(N2CCN(c3ccc(OC)cc3)CC2)nc2c(C)cccn2c1=O,–,–,–,–,–,31
CCOc1cc(C(=O)N(C)Cc2cc3cc(OC)ccc3[nH]c2=O)cc(OCC)c1OCC,–,–,–,30,–,–
NC(=O)N/N=C/c1ccc([N+](=O)[O-])o1,–,–,–,–,–,–
CCc1ccc(NC(=O)CCCN2C(=O)C3CC=CCC3C2=O)cc1 (stereo unspecified),–,–,–,–,–,29.0
COc1cccc(N=Nc2ccc3cccnc3c2O)c1,43.2,–,42.4,–,–,–
COc1ccc(NC(=O)CN(C)C(=O)c2cccc(S(=O)(=O)N3CCN(c4ccc(F)cc4)CC3)c2)cc1,–,–,–,–,–,30.3
CN1CCN(C(=O)C[C@@H]2C=C[C@H](NS(=O)(=O)c3cccc(F)c3)[C@@H](CO)O2)CC1,–,–,–,–,–,–
CC1=C(CC(=O)O)c2cc(F)ccc2/C1=C\c1ccc(S(C)=O)cc1 (stereo unspecified),–,–,–,–,–,–
Cc1ccc([C@H]2C[C@H](n3cc(C4CC4)nn3)[C@@H](O)CN2C(=O)c2cccs2)cc1,–,–,–,–,–,–
CC(C)(C)NC(=O)Cn1nnc(-c2ccccc2NC(=O)c2cnccn2)n1,–,–,–,–,–,–
O=C1CSc2ccc(S(=O)(=O)N3CCN(c4ccccc4F)CC3)cc2N1,–,–,–,–,–,–
O=C(CSc1ncccn1)NCc1cccs1,–,–,–,–,–,–
Nc1ccc(C(=O)N2CCN(S(=O)(=O)c3ccc4c(c3)OCCO4)CC2)cc1[N+](=O)[O-],–,–,–,–,–,–
Cc1cc(C)c2c(N)c(C(=O)NN)sc2n1,–,–,–,–,–,–
CC(Cc1cccs1)NC(=O)Nc1ccc([N+](=O)[O-])cc1 (stereo unspecified),–,–,–,–,–,29.6
O=C(c1cccc(OC2CCN(Cc3cc(F)cc(F)c3)CC2)c1)N1CCCC1,–,–,–,–,–,–
Cc1cc(NC(=O)C(Cl)Cl)cc2c1OCO2,–,–,–,–,–,–
O=C(NCCN1CCN(Cc2ccccc2)CC1)Nc1cc(Cl)cc(Cl)c1,45,43,–,–,–,–
COc1cc(C2C=C(c3cccs3)Nc3ncnn32)cc(OC)c1OC (stereo unspecified),34.5,–,–,–,–,–
SMILES,CHRM4 agonist,M4 antag,CHRM5 agonist,M4 PAM,CHRM5 PAM,CHRM5 antagonist
CCOc1ccc(NC(=O)CN2C(=O)S/C(=C/c3cccn3C)C2=O)cc1,–,–,–,–,–,28
COC(=O)CSc1ccc(S(=O)(=O)N2CCC(C)CC2)cc1[N+](=O)[O-],–,–,–,25,–,–
CN(c1ccc(C(=O)N2CCN(Cc3ccccc3)CC2)cc1)S(=O)(=O)c1ccc(Cl)cc1,–,–,–,–,–,–
O=C(CCNC(=O)c1ccc(Br)cc1)NCc1ccco1,–,–,–,–,–,–
O=C(COC(=O)c1ccc(Br)o1)Nc1ccc2c(c1)OCCO2,–,–,–,26,–,–
Cc1cc2c3c([nH]c2cc1S(=O)(=O)NCc1ccc(CN2CCCCCC2)o1)CCCC3=O,–,68,–,–,–,–
O=C(N/N=C\c1c(O)ccc2ccccc12)c1cncc(Br)c1,38.0,–,67.0,–,–,–
CC(Oc1ccc2c3c(c(=O)oc2c1)CCC3)C(=O)NCc1cccnc1 (stereo unspecified),–,–,–,19,–,–
O=C(Nc1ccccc1-c1ccccc1)C1CCC1,54,–,–,–,–,–
CC(Sc1nnc(C2CC2)n1C1CC1)C(=O)N(C)C1(C#N)CCCCC1 (stereo unspecified),–,–,–,–,–,–
OCCN(CC#CCC(O)(c1ccccc1)C1CCCC1)CCO (stereo unspecified),–,–,–,–,–,–
CC(OC(=O)c1ccncc1)C(=O)Nc1cc(S(=O)(=O)N2CCCCC2)ccc1Cl (stereo unspecified),–,–,–,–,–,–
O=C(O)c1ccc(O)cc1O,–,–,–,–,–,–
COc1ccc([N+](=O)[O-])cc1NC(=O)C(C)c1ccccc1 (stereo unspecified),–,–,–,–,–,–
COc1ccc(Oc2c(C)oc3c(CN4CCOCC4)c(O)ccc3c2=O)cc1,–,41.4,–,–,–,–
Cc1cccc(C)c1-c1ccc(CN2C(CC(C)C)C(=O)N(Cc3cn(CCO)nn3)CCS2(=O)=O)cc1 (stereo unspecified),–,28,–,–,–,–
O=C(NCc1cccc(F)c1)c1cccc2c1C(=O)c1ccc(N3CCC(Cc4ccccc4)CC3)cc1S2(=O)=O,–,–,–,–,–,27.8
C[C@@H](NC(=O)Cn1cnc2c(OCc3ccccc3)ncnc21)c1cccc2ccccc12,–,57,–,56,–,–
CCCCn1nnnc1C(c1ccc(OC)cc1)N1CCN(C/C=C/c2ccccc2)CC1 (stereo unspecified),–,–,–,–,–,–
COc1ccc(C2CC(c3ccccc3)=NN2C(=O)CN2N=NC3C(=O)N(c4cccc(F)c4)C(=O)C32)cc1 (stereo unspecified),–,–,–,–,–,–
CC(=O)NCCCC(=O)NNC1CC(=O)N(c2cccc(Cl)c2)C1=O (stereo unspecified),–,–,–,–,–,–
COC(=O)c1ccc2c(=O)n(Cc3ccc(C(=O)NC4CCCC4)cc3)c(=S)[nH]c2c1,–,–,–,20.6,–,–
CCCC(C(=O)Nc1ccc(S(=O)(=O)N2CCOCC2)cc1)c1ccccc1 (stereo unspecified),–,–,23,–,–,–
O=C1NC2(CCCCCC2)C(=O)N1Cc1ccccc1F,–,–,–,–,–,–
CCN(CC)CCC/C(=N\O)C(O)(c1ccccc1)c1ccccc1,–,79,–,–,–,45
Cc1cc(C)c(OCCOCCN2CCNCC2)c(C)c1,–,–,–,–,45.0,–

# High-throughput results deposited in PubChem by The Scripps Research Institute Molecular Screening Center.
